Assay results from different studies.
Lines come from different studies, so protocols differ.
Target: Ephrin type-B receptor 6 (EPHB6, Homo sapiens, UniProt O15197)
One construct used (O15197 32-1021): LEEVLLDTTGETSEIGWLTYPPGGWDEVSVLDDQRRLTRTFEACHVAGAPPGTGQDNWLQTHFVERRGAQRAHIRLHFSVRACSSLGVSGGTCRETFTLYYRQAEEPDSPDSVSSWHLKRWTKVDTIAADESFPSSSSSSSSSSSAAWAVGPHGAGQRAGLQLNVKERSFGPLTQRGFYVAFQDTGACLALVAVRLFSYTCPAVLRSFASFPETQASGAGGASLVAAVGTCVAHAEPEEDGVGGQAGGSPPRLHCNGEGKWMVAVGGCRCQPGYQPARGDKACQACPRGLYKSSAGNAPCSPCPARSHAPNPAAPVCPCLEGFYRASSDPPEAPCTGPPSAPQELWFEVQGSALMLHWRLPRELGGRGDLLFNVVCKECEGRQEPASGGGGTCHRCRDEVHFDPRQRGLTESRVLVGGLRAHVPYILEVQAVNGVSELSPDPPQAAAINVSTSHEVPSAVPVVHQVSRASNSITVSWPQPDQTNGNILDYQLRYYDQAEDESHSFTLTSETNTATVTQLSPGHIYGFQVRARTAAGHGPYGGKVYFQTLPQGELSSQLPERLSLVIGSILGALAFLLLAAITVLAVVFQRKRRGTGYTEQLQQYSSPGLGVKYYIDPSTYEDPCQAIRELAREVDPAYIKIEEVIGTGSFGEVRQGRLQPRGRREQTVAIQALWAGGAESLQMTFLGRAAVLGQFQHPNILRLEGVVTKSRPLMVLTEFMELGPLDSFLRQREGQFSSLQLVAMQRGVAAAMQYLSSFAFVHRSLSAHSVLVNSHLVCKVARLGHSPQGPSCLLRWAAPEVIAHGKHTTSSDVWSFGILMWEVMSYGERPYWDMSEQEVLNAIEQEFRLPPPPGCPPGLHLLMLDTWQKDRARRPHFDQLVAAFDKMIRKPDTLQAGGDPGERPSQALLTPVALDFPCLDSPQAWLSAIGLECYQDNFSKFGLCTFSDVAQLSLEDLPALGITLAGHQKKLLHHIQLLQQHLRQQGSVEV

SMILES | assay | conditions | remaining binding [%]
CN(c1ccnc(CNc2nc(Nc3ccc4c(c3)CC(=O)N4)ncc2C(F)(F)F)n1)S(C)(=O)=O | cell-free assay, competition with immobilised ligand | 1 µM | 54
C[C@@H]1CCN(c2nccc(-c3cnn4ncccc34)n2)C1 | binding | 1 µM | 93
Cc1c[nH]c2nccc(Oc3c(F)cc(Nc4cc(Cl)nc(N)n4)cc3F)c12 | cell-free assay, competition with immobilised ligand | 0.1 µM | 96
c1cnn2ncc(-c3ccnc(N4CCC45COC5)n3)c2c1 | binding | 1 µM | 63
Cc1cnc(Nc2ccc(C(=O)N3CCC(N4CCCC4)CC3)cc2)nc1-c1cc2ccccc2s1 | binding, competition with immobilised ligand | 1 µM | 3.3
O=C(O)[C@@H]1[C@@H](Cn2nnc3ccccc3c2=O)CC[C@H]1C(=O)c1ccc(OCCC2CCOCC2)cc1 | cell-free assay, competition with immobilised ligand | 1 µM | 100
c1cncc(-c2cccc(Nc3nccc(NC4CCCCC4)n3)c2)c1 | binding, competition with immobilised ligand | 10 µM | 1.6
COc1cnc(Nc2cccc(S(N)(=O)=O)c2)nc1N1CCN(c2ccccc2)C(=O)C1 | binding, competition with immobilised ligand | 1 µM | 90
O=C(NCC1CCOCC1)c1n[nH]cc1NC(=O)c1c(F)cccc1F | binding, competition with immobilised ligand | 1 µM | 91
O=C(NCCCN1CCOCC1)c1ccc(Nc2ncc(Cl)c(-c3ccc(Cl)s3)n2)cc1 | binding, competition with immobilised ligand | 1 µM | 13
CC(=O)N1CCC(c2ccc(C(=O)NC3=NCCN3)cc2C(F)(F)F)CC1 | cell-free assay, competition with immobilised ligand | 1 µM | 100
CC1CCCN1c1nccc(-c2cnn3ncccc23)n1 (stereo not shown) | binding | 1 µM | 82
CS(=O)(=O)N1CCCC(NC(=O)[C@H](CCC2CCCCC2)NC(=O)c2ccc(CNC(=O)c3cnc4ccccn34)cc2)C1 (stereo partly shown) | cell-free assay, competition with immobilised ligand | 0.1 µM | 98
COc1ccnn2ncc(-c3ccnc(N(C)C)n3)c12 | binding | 1 µM | 27
O=C(Nc1cccnn1)N1CC(C/C=C/c2cncc(Oc3ccc(C(F)(F)F)cn3)n2)C1 | cell-free assay, competition with immobilised ligand | 1 µM | 87
N[C@H]1CCN(c2nccc(-c3cnn4ncccc34)n2)C1 | binding | 1 µM | 56
O=C(NCCCN1CCOCC1)c1ccc(Nc2nccc(-c3cc4ccccc4s3)n2)cc1 | binding, competition with immobilised ligand | 1 µM | 18
CN(C)c1nccc(-c2cnc3ncccn23)n1 | binding | 1 µM | 45
FC(F)(F)Oc1cccc(-c2cnc3ccc(-c4ccncc4)nn23)c1 | cell-free assay, competition with immobilised ligand | 5 µM | 9.3
CN(c1nccc(-c2cnn3ncccc23)n1)C1CC1 | binding | 1 µM | 100
O=C(NC[C@@H]1[C@H]2CN(C(=O)OCc3cc(C(F)(F)F)cc(C(F)(F)F)c3)C[C@@H]12)c1ccc2[nH]nnc2c1 | cell-free assay, competition with immobilised ligand | 1 µM | 100
C[C@@H](c1ccc(-n2cnc3c(N)ncnc32)cc1)N1CCc2nn(C)c(Cc3ccccc3)c2C1=O | binding, competition with immobilised ligand | 0.1 µM | 51
